The source made the active and inactive calls. No cut-off for these calls is given here. Peptide text beside a SMILES is read from it.
Experiments:
HIT-T15 [1] = experiment: Cytoprotective activity in hamster HIT-T15 cells assessed as inhibition of IFN-gamma/TNFalpha/IL1beta-induced cell death at 10 to 100 nM after 24 hrs by MTT assay relative to control; assay type: functional, cell-based; settings: Mesocricetus auratus
Summary of the method: (§1)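 HIT-T15 cells (5×10^3/well) serum-starved 24 h, then 24 h serum-free with IFN-γ 100 ng/mL, TNF-α 200 ng/mL, IL-1β 10 ng/mL plus peptide (1–100 nM). MTT 1 mg/mL ~1 h, formazan dissolved in DMSO, A570. Reported as percent of cytokine control. Mean ± SE of ≥3 experiments in quadruplicate.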

[2] = target: Ras-related C3 botulinum toxin substrate 1 (Homo sapiens) (UniProt P63000); experiment: Inhibition of Rac1 activation
HIT-T15 [3] = experiment: Cytoprotective activity in hamster HIT-T15 cells assessed as inhibition of serum starvation-induced cell death after 24 hrs by MTT assay relative to control; assay type: functional, cell-based; settings: Mesocricetus auratus
Summary of the method: (§2)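 Viability by MTT in HIT-T15 cells seeded at 5×10^3/well, serum-starved 24 h, then 24 h more in serum-free medium with peptide (1–100 nM). MTT 1 mg/mL ~1 h, DMSO solubilization, absorbance 570 nm. Expressed as percent of serum-free control. Mean ± SE, ≥3 experiments in quadruplicate.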

HIT-T15 [4] = experiment: Cytoprotective activity in hamster HIT-T15 cells assessed as inhibition of IFN-gamma/TNFalpha/IL1beta-induced cell death after 24 hrs by MTT assay relative to control; assay type: functional, cell-based; settings: Mesocricetus auratus; summary of the method: as §1
EPC [5] = experiment: Cytoprotective activity in human EPC assessed as decrease in H2O2-induced ROS production after 2 hrs by DCF-DA flow cytometry assay; assay type: functional
Summary of the method: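 Human EPCs from peripheral blood mononuclear cells, cultured 21 days on collagen I in EGM-2. ROS measured by flow cytometry using DCF-DA (0.5 μM final) after 2 h of treatment. H₂O₂ 150 μM as positive control.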

EPC [6] = experiment: Cytoprotective activity in human EPC assessed as decrease in H2O2-induced senescence associated beta-galactosidase positive cells at 10 uM after 24 hrs; assay type: functional
Summary of the method: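 EPCs given test peptides (1 μM or 10 μM) with or without H₂O₂ for 24 h. Cells then fixed in 2% paraformaldehyde for 3 min and stained 24 h at 37 °C with X-gal solution. SA-β-gal-positive cells counted out of 100 at 20× by three investigators.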

HIT-T15 [7] = experiment: Antiapoptotic activity in hamster HIT-T15 cells assessed as reduction in IFN-gamma/TNFalpha/IL1beta-induced apoptosis at 1 nM after 24 hrs by Hoechst staining relative to control; assay type: functional, cell-based; settings: Mesocricetus auratus
Summary of the method: (§3)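 HIT-T15 cells serum-starved 24 h, then 24 h in serum-free medium with IFN-γ 100 ng/mL, TNF-α 200 ng/mL, IL-1β 10 ng/mL plus peptide. Cells pooled with floating cells, formaldehyde-fixed, ethanol-stored, stained with 10 μg/mL Hoechst 33258. Condensed/fragmented nuclei counted, 500 nuclei in duplicate, n = 3. Reported as percent apoptotic cells.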

HIT-T15 [8] = experiment: Antiapoptotic activity in hamster HIT-T15 cells assessed as reduction in IFN-gamma/TNFalpha/IL1beta-induced apoptosis at 10 nM after 24 hrs by Hoechst staining relative to control; assay type: functional, cell-based; settings: Mesocricetus auratus; summary of the method: as §3
HIT-T15 [9] = experiment: Antiapoptotic activity in hamster HIT-T15 cells assessed as reduction in IFN-gamma/TNFalpha/IL1beta-induced apoptosis at 100 nM after 24 hrs by Hoechst staining relative to control; assay type: functional, cell-based; settings: Mesocricetus auratus; summary of the method: as §3
HIT-T15 [10] = experiment: Cytoprotective activity in hamster HIT-T15 cells assessed as inhibition of IFN-gamma/TNFalpha/IL1beta-induced cell death at 1 to 100 nM after 24 hrs by MTT assay relative to control; assay type: functional, cell-based; settings: Mesocricetus auratus; summary of the method: as §1
Pancreatic islet [11] = experiment: Cytoprotective activity in human pancreatic islet cells assessed as inhibition of serum starvation-induced cell death at 1 nM after 24 hrs by MTT assay relative to control; assay type: functional
Summary of the method: (§4)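 Human donor islets (purity >70%, 25/well) serum-starved 24 h, then 24 h serum-free with peptide (1–100 nM), alone or with IFN-γ 100 ng/mL, TNF-α 200 ng/mL, IL-1β 10 ng/mL. MTT 1 mg/mL ~1 h, DMSO, A570. Percent of serum-free or cytokine control. ≥3 experiments in quadruplicate.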

Pancreatic islet [12] = experiment: Cytoprotective activity in human pancreatic islet cells assessed as inhibition of IFN-gamma/TNFalpha/IL1beta-induced cell death at 1 nM after 24 hrs by MTT assay relative to control; assay type: functional; summary of the method: as §4
Pancreatic islet [13] = experiment: Cytoprotective activity in human pancreatic islet cells assessed as inhibition of serum starvation-induced cell death at 100 nM after 24 hrs by MTT assay relative to control; assay type: functional; summary of the method: as §4
Pancreatic islet [14] = experiment: Cytoprotective activity in human pancreatic islet cells assessed as inhibition of IFN-gamma/TNFalpha/IL1beta-induced cell death at 100 nM after 24 hrs by MTT assay relative to control; assay type: functional; summary of the method: as §4
Pancreatic islet [15] = experiment: Cytoprotective activity in human pancreatic islet cells assessed as inhibition of IFN-gamma/TNFalpha/IL1beta-induced cell death at 10 nM after 24 hrs by MTT assay relative to control; assay type: functional; summary of the method: as §4
Pancreatic islet [16] = experiment: Cytoprotective activity in human pancreatic islet cells assessed as inhibition of serum starvation-induced cell death at 10 nM after 24 hrs by MTT assay relative to control; assay type: functional; summary of the method: as §4
HIT-T15 [17] = experiment: Cytoprotective activity in hamster HIT-T15 cells assessed as inhibition of serum starvation-induced cell death at 1 to 100 nM after 24 hrs by MTT assay relative to control; assay type: functional, cell-based; settings: Mesocricetus auratus; summary of the method: as §2
Pancreatic islet [18] = experiment: Cytoprotective activity in human pancreatic islet cells assessed as inhibition of IFN-gamma/TNFalpha/IL1beta-induced cell death at 100 nM after 72 hrs by MTT assay relative to control; assay type: functional
Summary of the method: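 Human donor islets (>70% purity, 25/well) held 72 h in serum-free medium with peptide, alone or with IFN-γ/TNF-α/IL-1β at 5 ng/mL each. Viability by MTT (1 mg/mL ~1 h, DMSO, 570 nm). Mean ± SE of ≥3 experiments in quadruplicate.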

| Compound | Activity (HIT-T15 [8]) | Activity (HIT-T15 [9]) | Activity (HIT-T15 [10]) | Activity (Pancreatic islet [11]) | Activity (Pancreatic islet [12]) | Activity (Pancreatic islet [13]) | Activity (Pancreatic islet [14]) | Activity (Pancreatic islet [15]) | Activity (Pancreatic islet [16]) | Activity (HIT-T15 [17]) | other results |
| --- | --- | --- | --- | --- | --- | --- | --- | --- | --- | --- | --- |
| CC(C)[C@H](NC(=O)[C@H](CCCNC(=N)N)NC(=O)[C@H](CCC(N)=O)NC(=O)[C@@H](N)Cc1cnc[nH]1)C(N)=O (H-HQRV-NH2) | – | – | – | – | – | – | – | – | – | – | Activity (HIT-T15 [1]): Active |
| CC(C)[C@@H]1NC(=O)[C@H](CCCNC(=N)N)NC(=O)[C@H](CCC(N)=O)NC(=O)[C@H](Cc2cnc[nH]2)NC(=O)[C@H](CCC(=O)O)NC(=O)[C@@H]2CCCN2C(=O)[C@H](CO)NC(=O)[C@H](CCC(N)=O)NC1=O (cyclo(EHQRVQSP)) | – | – | – | – | – | – | – | – | – | – | inhibition [2]: Active; Activity (HIT-T15 [3]): Dose-dependent effect; Activity (HIT-T15 [4]): Dose-dependent effect; Activity (EPC [5]): Active; Activity (EPC [6]): Active |
| H-EHQRV-NH2 | inactive | Active | – | – | – | – | – | – | – | – | Activity (HIT-T15 [1]): Active; Activity (HIT-T15 [7]): inactive |
| H-EHQRVQ-NH2 | Active | Active | Active | – | – | – | – | – | – | – | – |
| H-ESKKPPAKLQPR-OH | – | – | inactive | inactive | inactive | inactive | inactive | inactive | inactive | inactive | – |
| H-GSSFL-NH2 | – | – | inactive | inactive | inactive | inactive | inactive | inactive | inactive | inactive | – |
| H-GSSFLSPEHQRVQQ-NH2 | – | – | Active | – | inactive | Active | Active | inactive | Active | Active | – |
| H-GSSFLSPEHQRVQQRKES-NH2 | – | – | Active | Active | Active | inactive | inactive | Active | Active | Active | – |
| H-QQVRQHEPSLFSSG-OH | inactive | inactive | inactive | – | – | inactive | inactive | – | – | – | Activity (HIT-T15 [7]): inactive; Activity (Pancreatic islet [18]): inactive |
| H-SPEHQRVA-NH2 | – | – | Active | – | – | – | – | – | – | Active | – |

From ChEMBL document CHEMBL2029233, “Des-acyl ghrelin fragments and analogues promote survival of pancreatic β-cells and human pancreatic islets and prevent diabetes in streptozotocin-treated rats” (2012)
